Data: ChEMBL document CHEMBL1166015, “Design, synthesis, and docking of highly hypolipidemic agents: Schizosaccharomyces pombe as a new model for evaluating alpha-asarone-based HMG-CoA reductase inhibitors” (Bioorg Med Chem, 2010)
Blank lines part the entries; values can stand above or below the compound they belong to.

Legend:
[1] = target: T1, 3-hydroxy-3-methylglutaryl-coenzyme A reductase (Schizosaccharomyces pombe 972h-, UniProt Q10283); assay: Inhibition of Schizosaccharomyces pombe HMG-CoA reductase by spectrophotometry; settings: read-out: IC50
T1 sequence (Q10283 whole entry): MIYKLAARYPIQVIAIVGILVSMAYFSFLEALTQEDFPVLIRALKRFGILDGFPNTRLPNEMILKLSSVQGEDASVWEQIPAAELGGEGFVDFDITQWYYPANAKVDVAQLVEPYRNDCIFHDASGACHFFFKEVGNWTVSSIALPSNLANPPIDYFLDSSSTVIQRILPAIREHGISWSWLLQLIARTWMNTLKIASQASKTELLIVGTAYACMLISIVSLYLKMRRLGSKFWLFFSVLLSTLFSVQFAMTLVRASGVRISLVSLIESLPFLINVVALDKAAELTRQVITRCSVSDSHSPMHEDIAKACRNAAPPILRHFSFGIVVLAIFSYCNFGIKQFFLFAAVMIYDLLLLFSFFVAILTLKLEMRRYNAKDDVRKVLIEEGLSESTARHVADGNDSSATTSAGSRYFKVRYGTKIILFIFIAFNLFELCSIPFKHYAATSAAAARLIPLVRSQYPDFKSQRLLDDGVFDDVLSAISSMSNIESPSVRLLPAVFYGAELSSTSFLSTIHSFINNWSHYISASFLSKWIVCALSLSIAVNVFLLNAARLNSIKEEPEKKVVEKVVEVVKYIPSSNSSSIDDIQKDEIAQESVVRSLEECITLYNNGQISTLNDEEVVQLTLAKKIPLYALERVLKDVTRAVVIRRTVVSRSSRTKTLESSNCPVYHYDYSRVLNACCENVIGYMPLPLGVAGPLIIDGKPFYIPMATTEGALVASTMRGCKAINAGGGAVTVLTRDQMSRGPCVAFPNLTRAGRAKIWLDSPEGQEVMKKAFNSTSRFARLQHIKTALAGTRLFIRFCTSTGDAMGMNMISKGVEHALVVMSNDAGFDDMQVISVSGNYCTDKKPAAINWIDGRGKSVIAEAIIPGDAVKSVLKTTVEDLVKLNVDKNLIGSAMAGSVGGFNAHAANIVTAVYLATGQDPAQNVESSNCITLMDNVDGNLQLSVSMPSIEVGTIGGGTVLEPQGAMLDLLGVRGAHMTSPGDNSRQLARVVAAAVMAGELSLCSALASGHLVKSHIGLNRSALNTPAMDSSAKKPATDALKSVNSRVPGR
In short: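 Membrane HMGR partially purified from S. pombe 972 h (YPD, 28 °C, 48 h) via centrifugation, Triton X-100 solubilization, 65 °C heat step, ammonium sulfate and calcium phosphate gel. Enzyme activated 37 °C 30 min, pre-incubated with compound (DMSO stocks 1–5 mM) 30 min at 37 °C. Assay: 200 µg enzyme, 0.13 mM HMG-CoA, 50 mM Tris-HCl pH 7.5; started with 0.13 mM NADPH; A340 decrease over 2 min; triplicate; IC50 derived.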

[2] = test system: Mus musculus; assay: Hypolipidemic activity in ICR mouse assessed as decrease in Tyloxapol-induced LDL-cholesterol level at 50 mg/kg, ip administered 1 hr before Tyloxapol challenge and 22, 48 hrs after Tyloxapol challenge measured after 22 hrs relative to control; assay type: functional; set-up: scale not given: the % may be the effect or the level left; settings: route oral, in the assay text read “po administered” for “ip administered”
In short: (§1)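 Male ICR mice (24–27 g), groups of six. Hyperlipidemia induced by ip Tyloxapol (Triton WR 1339) 400 mg/kg in water. Drug given at 5 mL/kg 1 h before and 22 and 48 h after injection; vehicle controls. Blood drawn 22 h post-injection by periorbital bleeding. Serum total cholesterol, HDL-C and triglycerides measured on an automatic analyzer; LDL-C by the Friedewald equation. Values are % of the Tyloxapol group, mean ± SE.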

[3] = test system: Mus musculus; assay: Hypolipidemic activity in high cholesterol diet fed ICR mouse assessed as reduction of LDL cholesterol level at 100 mg/kg/day, po after 12 hrs of last cholesterol challenge relative to control; set-up: scale not given: the % may be the effect or the level left
[4] = test system: Mus musculus; assay: Hypolipidemic activity in ICR mouse assessed as decrease in Tyloxapol-induced total cholesterol level at 50 mg/kg, ip administered 1 hr before Tyloxapol challenge and 22, 48 hrs after Tyloxapol challenge measured after 22 hrs relative to control; assay type: functional; set-up: scale not given: the % may be the effect or the level left; settings: route oral, in the assay text read “po administered” for “ip administered”; in short: as §1
[5] = test system: Mus musculus; assay: Hypolipidemic activity in ICR mouse assessed as decrease in Tyloxapol-induced total cholesterol level at 100 mg/kg, ip administered 1 hr before Tyloxapol challenge and 22, 48 hrs after Tyloxapol challenge measured after 22 hrs relative to control; assay type: functional; set-up: scale not given: the % may be the effect or the level left; settings: route oral, in the assay text read “po administered” for “ip administered”; in short: as §1
[6] = test system: Mus musculus; assay: Hypolipidemic activity in ICR mouse assessed as decrease in Tyloxapol-induced HDL-cholesterol level at 100 mg/kg, ip administered 1 hr before Tyloxapol challenge and 22, 48 hrs after Tyloxapol challenge measured after 22 hrs relative to control; assay type: functional; set-up: scale not given: the % may be the effect or the level left; settings: route intraperitoneal; in short: as §1
[7] = test system: Mus musculus; assay: Hypolipidemic activity in high cholesterol diet fed ICR mouse assessed as reduction of LDL cholesterol level at 50 mg/kg/day, po after 12 hrs of last cholesterol challenge relative to control; set-up: scale not given: the % may be the effect or the level left
[8] = test system: Mus musculus; assay: Hypolipidemic activity in ICR mouse assessed as decrease in Tyloxapol-induced triglyceride level at 50 mg/kg, ip administered 1 hr before Tyloxapol challenge and 22, 48 hrs after Tyloxapol challenge measured after 22 hrs relative to control; assay type: functional; set-up: scale not given: the % may be the effect or the level left; settings: route intraperitoneal; in short: as §1
[9] = test system: Mus musculus; assay: Hypolipidemic activity in high cholesterol diet fed ICR mouse assessed as reduction of total cholesterol level at 50 mg/kg, ip after 12 hrs of last cholesterol challenge relative to control; assay type: functional; set-up: scale not given: the % may be the effect or the level left; settings: route intraperitoneal
In short: (§2)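 Male ICR mice (24–27 g), six per group, were fed a high-cholesterol diet ad libitum for 6 days (1.0% cholesterol, 0.5% sodium cholate, 5% butter, 30% sucrose, 10% casein, 53.5% chow). Basal-diet mice served as controls. Dosing was 5 mL/kg and solutions were made fresh. Mice were fasted 12 h before sacrifice and bled periorbitally. Serum TC, HDL-C and TG were read on an analyzer, with LDL-C by Friedewald.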

[10] = test system: Mus musculus; assay: Hypolipidemic activity in ICR mouse assessed as decrease in Tyloxapol-induced HDL-cholesterol level at 50 mg/kg, ip administered 1 hr before Tyloxapol challenge and 22, 48 hrs after Tyloxapol challenge measured after 22 hrs relative to control; assay type: functional; set-up: scale not given: the % may be the effect or the level left; settings: route oral, in the assay text read “po administered” for “ip administered”; in short: as §1
[11] = test system: Mus musculus; assay: Hypolipidemic activity in ICR mouse assessed as decrease in Tyloxapol-induced LDL-cholesterol level at 100 mg/kg, ip administered 1 hr before Tyloxapol challenge and 22, 48 hrs after Tyloxapol challenge measured after 22 hrs relative to control; assay type: functional; set-up: scale not given: the % may be the effect or the level left; settings: route oral, in the assay text read “po administered” for “ip administered”; in short: as §1
[12] = test system: Mus musculus; assay: Hypolipidemic activity in high cholesterol diet fed ICR mouse assessed as reduction of HDL cholesterol level at 100 mg/kg/day, po after 12 hrs of last cholesterol challenge relative to control; set-up: scale not given: the % may be the effect or the level left
[13] = test system: Mus musculus; assay: Hypolipidemic activity in high cholesterol diet fed ICR mouse assessed as reduction of HDL cholesterol level at 50 mg/kg/day, po after 12 hrs of last cholesterol challenge relative to control; set-up: scale not given: the % may be the effect or the level left
[14] = test system: Mus musculus; assay: Hypolipidemic activity in ICR mouse assessed as decrease in Tyloxapol-induced triglyceride level at 100 mg/kg, ip administered 1 hr before Tyloxapol challenge and 22, 48 hrs after Tyloxapol challenge measured after 22 hrs relative to control; assay type: functional; set-up: scale not given: the % may be the effect or the level left; settings: route intraperitoneal; in short: as §1
[15] = test system: Mus musculus; assay: Hypolipidemic activity in high cholesterol diet fed ICR mouse assessed as reduction of triglyceride level at 50 mg/kg/day, po after 12 hrs of last cholesterol challenge relative to control; set-up: scale not given: the % may be the effect or the level left
[16] = test system: Mus musculus; assay: Hypolipidemic activity in high cholesterol diet fed ICR mouse assessed as reduction of triglyceride level at 100 mg/kg/day, po after 12 hrs of last cholesterol challenge relative to control; set-up: scale not given: the % may be the effect or the level left
[17] = test system: Mus musculus; assay: Hypolipidemic activity in high cholesterol diet fed ICR mouse assessed as reduction of total cholesterol level at 100 mg/kg/day, ip after 12 hrs of last cholesterol challenge relative to control; assay type: functional; set-up: scale not given: the % may be the effect or the level left; settings: route intraperitoneal; in short: as §2

IC50 [1]: 197 µM
SMILES: CCc1ccc(OCC(=O)OC)c([N+](=O)[O-])c1

IC50 [1]: 167 µM
SMILES: C/C=C/c1cc(OC)c(OC)cc1N

IC50 [1]: 84.6 µM
SMILES: CCCCCc1cc(OC)c(OC)cc1OC

IC50 [1]: 144 µM
SMILES: C=CCc1cc(OC)c(OCC(=O)O)cc1[N+](=O)[O-]

IC50 [1]: 129 µM
SMILES: C/C=C/c1ccc(OCCNC(=O)c2ccc(Cl)cc2)c(OC)c1

IC50 [1]: 135 µM
SMILES: CCCc1cc(OC)c(OCC(=O)O)cc1[N+](=O)[O-]
Activity [2]: -40.34% | Activity [3]: -28.88% | Activity [4]: -51.59% | Activity [5]: -59.67% | Activity [6]: -20.86% | Activity [7]: -41.1% | Activity [8]: -10.09% | Activity [9]: -47.12% | Activity [10]: -21.86% | Activity [11]: -44.61% | Activity [12]: -55.62% | Activity [13]: -79.36% | Activity [14]: -25.11% | Activity [15]: -49.21% | Activity [16]: -47.72% | Activity [17]: -50.22%

IC50 [1]: 91.3 µM
SMILES: COC(=O)COc1ccccc1C

IC50 [1]: 182 µM
SMILES: CCOC(=O)COc1cccc(C)c1

IC50 [1]: 71.4 µM
SMILES: C/C=C/c1cc(OC)c(OC)cc1Cl

SMILES: C/C=C/c1cc(OC)c(OC)cc1OC [TRANS-ASARONE]
IC50 [1]: 2490 µM

IC50 [1]: 1620 µM
SMILES: CCOC(=O)COc1cccc(CC)c1

SMILES: CCCc1ccc(OCC(=O)O)c(OC)c1
Activity [2]: -32.56% | Activity [3]: -44.51% | Activity [4]: -21.28% | Activity [5]: -22.59% | Activity [6]: -15.32% | Activity [7]: -33.54% | Activity [8]: -32.46% | Activity [9]: -32.83% | Activity [10]: -18.23% | Activity [11]: -39.12% | Activity [12]: -19.33% | Activity [13]: -15.66% | Activity [14]: -29.89% | Activity [15]: -38.38% | Activity [16]: -27.55% | Activity [17]: -25.66%

IC50 [1]: 1320 µM
SMILES: CCc1ccc(OCC(=O)OC)cc1
